Experimental data taken from ChEMBL document CHEMBL4304784, “Discovery of new potent dual sigma receptor/GluN2b ligands with antioxidant property as neuroprotective agents” (Eur J Med Chem, 2019).
Converted amounts (≈) assume the structure as drawn.

Legend:
[1] = molecular target: T1, Glutamate NMDA receptor; GRIN1/GRIN2B (Homo sapiens, UniProt Q05586+Q13224); assay: Displacement of [3H]ifenprodil from GluN1a/GluN2B (unknown origin) expressed in mouse L(tk-) cell membranes after 120 mins by solid scintillation counting method
Method in brief: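 Membranes (about 20 μg protein) from mouse L(tk-) cells stably carrying GluN1a/GluN2B, induced with 4 μM dexamethasone and 4 μM ketamine for 24 h. Incubated with 5 nM [3H]ifenprodil in 5 mM TRIS/1 mM EDTA pH 7.5 at 37 °C, 120 min. Non-specific binding defined with 10 μM ifenprodil.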

[2] = molecular target: Sigma non-opioid intracellular receptor 1 (Cavia porcellus, UniProt Q60492); assay: Displacement of [3H]-(+)-pentazocine from sigma1 receptor in guinea pig brain cortex membranes incubated for 120 mins by solid scintillation counting method; format: cell membranes
Chain of Sigma non-opioid intracellular receptor 1 (Q60492 whole entry): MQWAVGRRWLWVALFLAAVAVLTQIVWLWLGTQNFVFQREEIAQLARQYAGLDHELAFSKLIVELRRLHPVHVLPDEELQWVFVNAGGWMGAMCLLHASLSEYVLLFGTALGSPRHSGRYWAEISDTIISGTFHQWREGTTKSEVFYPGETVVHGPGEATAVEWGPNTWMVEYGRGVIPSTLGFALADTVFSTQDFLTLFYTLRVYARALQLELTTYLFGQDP
Method in brief: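 Guinea pig brain cortex membranes (about 100 µg protein) with 2 nM [3H]-(+)-pentazocine in 50 mM TRIS pH 7.4 at 37 °C. Non-specific binding defined with 10 µM unlabeled (+)-pentazocine. Six concentrations, 10^-5 to 10^-10 M, in duplicate. 120 min with shaking, filtration, solid scintillator counting.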

[3] = molecular target: T2, Sigma intracellular receptor 2 (Rattus norvegicus, UniProt Q5U3Y7); assay: Displacement of [3H]-di-o-tolylguanidine from sigma2 receptor in rat liver membranes in the presence of sigma1 receptor ligand (+)-pentazocine incubated for 120 mins by scintillation counting method; format: cell membranes
T2 sequence (Q5U3Y7 whole entry): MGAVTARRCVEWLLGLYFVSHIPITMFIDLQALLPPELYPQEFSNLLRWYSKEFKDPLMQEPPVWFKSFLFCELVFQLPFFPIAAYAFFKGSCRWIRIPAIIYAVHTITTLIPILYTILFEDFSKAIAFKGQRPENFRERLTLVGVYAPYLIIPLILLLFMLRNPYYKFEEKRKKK
Method in brief: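 Rat liver membranes (about 100 µg protein) with 3 nM [3H]di-o-tolylguanidine in 50 mM TRIS pH 8.0 containing 500 nM (+)-pentazocine, at rt. Non-specific binding defined with 10 µM unlabeled DTG. Concentrations 10^-5 to 10^-10 M, in duplicate. 120 min, filtration, scintillation counting. Three independent experiments, mean ± SEM.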

[4] = Selectivity ratio of Ki for sigma1 receptor in guinea pig brain membranes to Ki for sigma2 receptor in rat liver membranes; format: cell membranes
[5] = Selectivity ratio of Ki for sigma2 receptor in rat liver membranes to Ki for GluN1a/GluN2B (unknown origin) expressed in mouse L(tk-) cell membranes; format: cell-based
[6] = Antioxidant activity assessed as ABTS radical scavenging activity incubated for 40 mins; format: functional
Method in brief: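 Test compound at 0.05, 0.1, 0.2 and 0.4 mg/mL (200 µL) added to 1.8 mL ethanolic ABTS 7mM. Incubated 40 min at room temperature, absorbance read at 735 nm against ABTS solution. Percent inhibition computed from absorbances and used to derive IC50. Triplicate, mean ± SEM; ascorbic acid as reference.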

[7] = Antioxidant activity assessed as H2O2 radical scavenging activity; format: functional
Method in brief: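 Compounds at 0.05, 0.1, 0.2 and 0.4 mg/mL in phosphate buffer pH 7.4. 0.353 mL of 4 mM H2O2 in phosphate buffer added to 2.0 mL of each solution, absorbance read at 239 nm. Percent inhibition calculated from absorbances relative to control. Triplicate, mean ± SEM.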

[8] = Cytotoxicity against human SH-SY5Y cells assessed as cell viability at 10 uM incubated for 48 hrs by MTT assay (reference value: 100 +/- 12.00%); format: cell-based; conditions: read-out: Activity
Method in brief: (§1)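 Cells kept in DMEM Glutamax with 10% FBS and antibiotic/antimycotic at 37 °C, 5% CO2. Plated at 2x10^3 cells/well 24 h before dosing. Compounds taken from DMSO and diluted in medium, final DMSO ≤1.0%. Exposure 48 h, then MTT added for 4 h at 37 °C. Read as A595 minus A655. Triplicates, at least three independent experiments, mean ± SEM.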

[9] = Cytotoxicity against human SH-SY5Y cells assessed as cell viability at 25 uM incubated for 48 hrs by MTT assay (reference value: 100 +/- 12.00%); format: cell-based; conditions: read-out: Activity; method in brief: as §1
[10] = Cytotoxicity against human SH-SY5Y cells assessed as cell viability at 50 uM incubated for 48 hrs by MTT assay (reference value: 100 +/- 12.00%); format: cell-based; conditions: read-out: Activity; method in brief: as §1
[11] = Cytotoxicity against human SH-SY5Y cells assessed as cell viability at 100 uM incubated for 48 hrs by MTT assay (reference value: 100 +/- 12.00%); format: cell-based; conditions: read-out: Activity; method in brief: as §1
[12] = Cytotoxicity against human Hep3B cells assessed as cell viability at 10 uM incubated for 48 hrs by MTT assay relative to control; format: cell-based, Hep 3B2; conditions: read-out: Activity; method in brief: as §1
[13] = Cytotoxicity against human Hep3B cells assessed as cell viability at 25 uM incubated for 48 hrs by MTT assay relative to control; format: cell-based, Hep 3B2; conditions: read-out: Activity; method in brief: as §1
[14] = Cytotoxicity against human Hep3B cells assessed as cell viability at 50 uM incubated for 48 hrs by MTT assay relative to control; format: cell-based, Hep 3B2; conditions: read-out: Activity; method in brief: as §1
[15] = Cytotoxicity against human Hep3B cells assessed as cell viability at 100 uM incubated for 48 hrs by MTT assay relative to control; format: cell-based, Hep 3B2; conditions: read-out: Activity; method in brief: as §1
[16] = Cytotoxicity against human HeLa cells assessed as cell viability at 10 uM incubated for 48 hrs by MTT assay relative to control; format: cell-based; conditions: read-out: Activity; method in brief: as §1
[17] = Cytotoxicity against human HeLa cells assessed as cell viability at 25 uM incubated for 48 hrs by MTT assay relative to control; format: cell-based; conditions: read-out: Activity; method in brief: as §1
[18] = Cytotoxicity against human HeLa cells assessed as cell viability at 50 uM incubated for 48 hrs by MTT assay relative to control; format: cell-based; conditions: read-out: Activity; method in brief: as §1
[19] = Cytotoxicity against human HeLa cells assessed as cell viability at 100 uM incubated for 48 hrs by MTT assay relative to control; format: cell-based; conditions: read-out: Activity; method in brief: as §1
[20] = Cytotoxicity against human SH-SY5Y cells assessed as decrease in cell viability incubated for 48 hrs by MTT assay; format: cell-based; conditions: read-out: LD50
Method in brief: (§2)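 Cells kept in DMEM Glutamax with 10% FBS and antibiotic/antimycotic at 37 °C, 5% CO2. Seeded 24 h before dosing (SH-SY5Y at 2x10^3 cells/well). Compounds in DMSO serially diluted in medium, final DMSO 1.0%, exposure 48 h. MTT added for 4 h at 37 °C, read A595 minus A655. LD50 from linear regression of dose-log response curves; triplicates, three experiments, mean ± SEM.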

[21] = Cytotoxicity against human Hep3B cells assessed as decrease in cell viability incubated for 48 hrs by MTT assay; format: cell-based, Hep 3B2; conditions: read-out: LD50; method in brief: as §2
[22] = Cytotoxicity against human HeLa cells assessed as decrease in cell viability incubated for 48 hrs by MTT assay; format: cell-based; conditions: read-out: LD50; method in brief: as §2
SH-SY5Y = assay: Neuroprotective activity against H2O2-induced toxicity in human SH-SY5Y cells assessed as cell viability at 25 uM pretreated for 48 hrs followed by H2O2 challenge and measured after 4 hrs by MTT assay (reference value: 18 +/- 2.64%); format: functional; conditions: read-out: Activity
[23] = molecular target: T1, Glutamate NMDA receptor; GRIN1/GRIN2B; assay: Potency index, ratio of ifenprodil Ki to test compound Ki for displacement of [3H]ifenprodil from GluN1a/GluN2B (unknown origin) expressed in mouse L(tk-) cell membranes

| SMILES | Ki [1] | Ki [2] | Ki [3] | Ratio Ki [4] | Ratio Ki [5] | IC50 [6] | IC50 [7] | viability at 48 h, 10 µM [8] | viability at 48 h, 25 µM [9] | viability at 48 h, 50 µM [10] | viability at 48 h, 100 µM [11] | viability at 48 h, 10 µM [12] | viability at 48 h, 25 µM [13] | viability at 48 h, 50 µM [14] | viability at 48 h, 100 µM [15] | viability at 48 h, 10 µM [16] | viability at 48 h, 25 µM [17] | viability at 48 h, 50 µM [18] | viability at 48 h, 100 µM [19] | CC50 at 48 h [20] | further results |
| --- | --- | --- | --- | --- | --- | --- | --- | --- | --- | --- | --- | --- | --- | --- | --- | --- | --- | --- | --- | --- | --- |
| O=C1CCc2ccccc2N1CCCCN1CCN(C2CCCCC2)CC1 | 0.002 µM | 0.021 µM | 0.0015 µM | 14 | 0.75 | 35.79 µg/mL (≈ 96.8 µM) | 38.29 µg/mL (≈ 104 µM) | 91% | 81 to 111% | 86% | 99% | 106% | 70% | 48% | 52% | 83% | 75% | 79% | 94% | 493 µM | CC50 at 48 h [21]: 81 µM; CC50 at 48 h [22]: 265 µM; viability at 25 µM (SH-SY5Y): 105%; Ratio Ki [23]: 5 |
| Cc1ccc(CN(C)CCCCn2nc(-c3ccccc3)oc2=O)c(C)c1 | 0.026 µM | 0.02 µM | 0.021 µM | 0.95 | 0.8 | 25.47 µg/mL (≈ 69.7 µM) | 31.44 µg/mL (≈ 86 µM) | 121% | 85 to 96% | 75% | 28% | 100% | 83% | 70% | 25% | 86% | 74% | 80% | 22% | 77 µM | CC50 at 48 h [21]: 70 µM; CC50 at 48 h [22]: 69 µM; viability at 25 µM (SH-SY5Y): 100% |
| O=C1CCc2ccccc2N1CCCCN1CCC2(CC1)OCc1ccccc12 | 0.005 µM | 0.018 µM | 0.034 µM | 0.5 | 6.8 | 78.8 µg/mL (≈ 202 µM) | 84.56 µg/mL (≈ 217 µM) | 116% | 88 to 107% | 40% | 16% | 61% | 67% | 38% | 10% | 92% | 78% | 45% | 31% | 60 µM | CC50 at 48 h [21]: 50 µM; CC50 at 48 h [22]: 55 µM; viability at 25 µM (SH-SY5Y): 97% |
| COc1cc2c(cc1OC)CN(CCCCn1nc(-c3ccccc3)oc1=O)CC2 | 0.027 µM | 1.6 µM | 0.864 µM | 1.8 | 32 | 20.95 µg/mL (≈ 51.2 µM) | 27.63 µg/mL (≈ 67.5 µM) | 97% | 80 to 94% | 96% | 95% | 85% | 75% | 58% | 25% | 84% | 82% | 81% | 39% | 77 µM | CC50 at 48 h [21]: 70 µM; CC50 at 48 h [22]: 69 µM; viability at 25 µM (SH-SY5Y): 88% |
